Experimental findings from ChEMBL document CHEMBL4414601 (J Med Chem, 2019) are described below.

Molecules are shown by their SMILES.

For data set [1], the system named is Plasmodium falciparum. Nature of the data set: Antiplasmodial activity against Plasmodium falciparum 3D7A erythrocytic stage assessed as reduction in [3H]hypoxanthine incorporation preincubated for 24 hrs followed by [3H]hypoxanthine addition and measured after 24 hrs by microbeta scintillation counting method. It is filed as functional, organism-based. In a few lines:
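Nine threefold serial dilutions from 5 μM top concentration. Incubated 24 h at 37 °C under 5% CO2/5% O2/90% N2, then 0.2 μCi [3H]-hypoxanthine per well for another 24 h. Cells harvested on glass fibre filters and counted. Data normalized to compound-free parasitized RBCs; IC50 fitted.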

Data set [2] is described as follows: Permeability of compound by PAMPA. Background: In PAMPA a lipid-coated filter parts donor from acceptor wells.
In data set [3] the test system is Plasmodium falciparum. Nature of the data set: Antiplasmodial activity against […] of Plasmodium falciparum NF54 assessed as reduction in female gametocytes activation preincubated for 48 hrs followed by gametocytes activation and measured after 24 hrs by fluorescence based automated inverted microscopic analysis. Format: functional, organism-based. In a few lines:
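NF54 gametocytes were activated by lowered temperature plus ookinete medium with xanthurenic acid and anti-Pfs25-Cy3 antibody (1/2000 final dilution). Cultures were then kept at 26 °C for 24 h in the dark. Activated females were counted by Cy3 anti-Pfs25 fluorescence, with events gated on size, roundness and fluorescence intensity.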

Data set [4] deals with T1, Amine oxidase [flavin-containing] A (Homo sapiens, UniProt P21397).
T1 sequence (P21397 whole entry): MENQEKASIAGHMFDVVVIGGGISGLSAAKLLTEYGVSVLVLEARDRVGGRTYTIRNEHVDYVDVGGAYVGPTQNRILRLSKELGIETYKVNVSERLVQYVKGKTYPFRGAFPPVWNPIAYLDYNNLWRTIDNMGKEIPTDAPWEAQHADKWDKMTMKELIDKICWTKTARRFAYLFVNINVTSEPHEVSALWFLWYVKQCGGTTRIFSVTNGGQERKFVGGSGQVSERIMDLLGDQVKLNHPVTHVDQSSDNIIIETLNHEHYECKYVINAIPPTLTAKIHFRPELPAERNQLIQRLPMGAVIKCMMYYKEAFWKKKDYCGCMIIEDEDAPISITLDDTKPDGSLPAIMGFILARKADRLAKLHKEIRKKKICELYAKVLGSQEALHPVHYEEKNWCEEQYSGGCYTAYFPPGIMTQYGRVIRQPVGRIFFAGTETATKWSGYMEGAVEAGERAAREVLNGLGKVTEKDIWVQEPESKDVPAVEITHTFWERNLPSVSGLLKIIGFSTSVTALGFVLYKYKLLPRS
Nature of the data set: Inhibition of human MAO-A.

For data set [5], the target named is Beta-2 adrenergic receptor (Homo sapiens, UniProt P07550). Nature of the data set: Antagonist activity at human beta2 adrenoceptor.
In data set [6] the target is Voltage-gated potassium channel, IKs; KCNQ1(Kv7.1)/KCNE1(MinK) (Homo sapiens, UniProt P15382+P51787). Nature of the data set: Inhibition of human KCNQ1/KCNE1.
The target of data set [7] is cGMP-inhibited 3',5'-cyclic phosphodiesterase 3A (Homo sapiens, UniProt Q14432). Nature of the data set: Inhibition of PDE3A (unknown origin).
Data set [8] deals with Plasmodium falciparum. Nature of the data set: Antiplasmodial activity against Plasmodium falciparum 3D7A asexual erythrocytic stage assessed as reduction in [3H]hypoxanthine incorporation preincubated for 48 hrs followed by [3H]hypoxanthine addition and measured after 24 hrs by microbeta scintillation counting method. It is filed as functional, organism-based.
The test system of data set [9] is Plasmodium falciparum. Nature of the data set: Antiplasmodial activity against Plasmodium falciparum 3D7A asexual erythrocytic stage assessed as reduction in [3H]hypoxanthine incorporation preincubated for 72 hrs followed by [3H]hypoxanthine addition and measured after 24 hrs by microbeta scintillation counting method. Format: functional, organism-based.
Data set [10] concerns Plasmodium falciparum. Nature of the data set: Antiplasmodial activity against Plasmodium falciparum 3D7A harboring with PKG T618Q mutant asexual erythrocytic stage assessed as reduction in [3H]hypoxanthine incorporation preincubated for 72 hrs followed by [3H]hypoxanthine addition and measured after 24 hrs by microbeta scintillation counting method. Format: functional, organism-based.

The target of data set [11] is T2, Calcium-dependent protein kinase 1 (Plasmodium falciparum, UniProt P62344). Nature of the data set: Binding affinity to CDPK1 in Plasmodium falciparum 3D7 blood stage extract incubated for 1 hr by kinobeads based pull down assay. The following applies: read-out: Kd(app). In a few lines:
(§1)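 Chemoproteomic competition used kinobeads or Sepharose beads derivatized with ligand at 1 mM. Free compound was tested at six concentrations between 0.08 and 20 μM, in two independent experiments. Proteins were SP3-digested, TMT 10-plex labelled and measured by LC-MS/MS. IC50s came from competition curves, and apparent Kd was corrected for protein depletion by the beads.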

In data set [12] the target is T2, Calcium-dependent protein kinase 1. Nature of the data set: Binding affinity to CDPK1 in Plasmodium falciparum 3D7 blood stage extract incubated for 1 hr in presence of ATP-competitive kinase inhibitor by kinobeads based pull down assay. The following applies: read-out: Kd(app). In a few lines: as §1
A short description of data set [13]: Binding affinity to zinc finger (CCCH type) protein in Plasmodium falciparum 3D7 blood stage extract incubated for 1 hr in presence of ATP-competitive kinase inhibitor by kinobeads based pull down assay. To be noted: read-out: Kd(app).
In the next data set the target is T3, Casein kinase I (Plasmodium falciparum (isolate 3D7), UniProt Q8IHZ9).
T3 sequence (Q8IHZ9 whole entry): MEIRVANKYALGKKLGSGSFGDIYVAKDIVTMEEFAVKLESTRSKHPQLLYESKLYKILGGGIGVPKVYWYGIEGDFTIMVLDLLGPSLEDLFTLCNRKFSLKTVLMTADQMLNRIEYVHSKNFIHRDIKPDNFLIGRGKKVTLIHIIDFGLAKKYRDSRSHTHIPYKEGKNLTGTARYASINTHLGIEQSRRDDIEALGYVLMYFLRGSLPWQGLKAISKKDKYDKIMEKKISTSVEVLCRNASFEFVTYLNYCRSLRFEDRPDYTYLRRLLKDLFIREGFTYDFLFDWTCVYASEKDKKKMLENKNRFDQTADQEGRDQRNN
Nature of the data set: Binding affinity to CK1 in Plasmodium falciparum 3D7 blood stage extract incubated for 1 hr by kinobeads based pull down assay. To be noted: read-out: Kd(app). In a few lines:
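Chemoproteomic competition binding: Sepharose beads derivatized at 1 mM with the immobilized ligand (kinobeads prepared likewise). Free compound competed at six concentrations, 0.08–20 μM. Proteins were SP3-digested, TMT 10-plex labelled and quantified by LC-MS/MS on an Orbitrap. IC50 from the competition curve; apparent Kd corrected for protein depletion by the beads. Two independent experiments.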

Data set [14] can be described thus: Binding affinity to SRPK2 in Plasmodium falciparum 3D7 blood stage extract incubated for 1 hr in presence of ATP-competitive kinase inhibitor by kinobeads based pull down assay. The following applies: read-out: Kd(app). In a few lines: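 The free compound competed over six concentrations from 0.08 to 20 μM. Proteins were digested by a modified SP3 protocol, labelled with TMT 10-plex and quantified by LC-MS/MS. Apparent Kd was derived from IC50 corrected for bead depletion. Two independent experiments were run.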

T2 sequence (P62344 whole entry): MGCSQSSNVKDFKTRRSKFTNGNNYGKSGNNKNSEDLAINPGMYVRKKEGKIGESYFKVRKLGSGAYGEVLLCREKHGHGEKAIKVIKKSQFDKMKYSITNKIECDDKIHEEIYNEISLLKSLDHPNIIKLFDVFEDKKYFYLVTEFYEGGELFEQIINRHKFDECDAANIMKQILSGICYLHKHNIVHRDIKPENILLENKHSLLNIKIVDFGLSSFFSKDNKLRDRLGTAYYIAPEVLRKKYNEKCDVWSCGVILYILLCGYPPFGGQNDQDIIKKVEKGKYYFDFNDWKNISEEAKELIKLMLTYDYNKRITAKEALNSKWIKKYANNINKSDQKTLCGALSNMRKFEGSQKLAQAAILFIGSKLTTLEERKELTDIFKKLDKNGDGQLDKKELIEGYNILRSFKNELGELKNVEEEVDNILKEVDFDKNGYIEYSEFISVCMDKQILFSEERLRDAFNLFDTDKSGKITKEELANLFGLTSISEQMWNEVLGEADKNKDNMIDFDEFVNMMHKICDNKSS
cGMP-inhibited 3',5'-cyclic phosphodiesterase 3A, sequence (Q14432 whole entry): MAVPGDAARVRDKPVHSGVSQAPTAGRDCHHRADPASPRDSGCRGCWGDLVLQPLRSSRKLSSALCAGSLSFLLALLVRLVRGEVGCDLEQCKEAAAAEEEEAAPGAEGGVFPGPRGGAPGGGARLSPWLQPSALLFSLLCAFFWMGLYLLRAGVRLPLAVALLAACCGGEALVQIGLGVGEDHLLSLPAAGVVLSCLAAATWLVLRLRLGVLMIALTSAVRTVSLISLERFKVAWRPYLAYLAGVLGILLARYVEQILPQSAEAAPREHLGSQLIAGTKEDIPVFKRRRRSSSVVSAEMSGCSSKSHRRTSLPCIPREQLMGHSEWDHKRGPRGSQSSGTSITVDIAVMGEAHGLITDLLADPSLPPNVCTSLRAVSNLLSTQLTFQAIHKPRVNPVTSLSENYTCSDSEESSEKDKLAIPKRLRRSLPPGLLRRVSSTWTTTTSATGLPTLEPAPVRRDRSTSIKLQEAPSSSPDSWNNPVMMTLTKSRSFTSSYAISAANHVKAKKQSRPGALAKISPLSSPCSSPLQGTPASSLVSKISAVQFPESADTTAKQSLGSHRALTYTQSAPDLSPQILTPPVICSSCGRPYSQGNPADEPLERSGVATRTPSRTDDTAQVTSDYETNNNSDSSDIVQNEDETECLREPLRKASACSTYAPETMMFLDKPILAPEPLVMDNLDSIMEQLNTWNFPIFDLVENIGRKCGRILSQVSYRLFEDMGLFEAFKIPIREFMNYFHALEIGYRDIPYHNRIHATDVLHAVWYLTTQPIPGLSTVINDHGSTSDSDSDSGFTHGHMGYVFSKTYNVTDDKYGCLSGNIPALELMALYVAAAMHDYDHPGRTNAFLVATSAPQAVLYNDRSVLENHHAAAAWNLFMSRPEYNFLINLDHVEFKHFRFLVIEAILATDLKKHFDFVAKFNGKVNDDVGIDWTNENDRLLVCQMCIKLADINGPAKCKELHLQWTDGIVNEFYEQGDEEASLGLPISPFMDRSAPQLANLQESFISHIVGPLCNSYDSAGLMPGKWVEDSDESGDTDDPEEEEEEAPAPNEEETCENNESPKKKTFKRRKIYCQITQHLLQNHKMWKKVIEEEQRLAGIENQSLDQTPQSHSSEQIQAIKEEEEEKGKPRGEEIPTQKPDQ
Voltage-gated potassium channel, IKs; KCNQ1(Kv7.1)/KCNE1(MinK), sequence (P51787 whole entry): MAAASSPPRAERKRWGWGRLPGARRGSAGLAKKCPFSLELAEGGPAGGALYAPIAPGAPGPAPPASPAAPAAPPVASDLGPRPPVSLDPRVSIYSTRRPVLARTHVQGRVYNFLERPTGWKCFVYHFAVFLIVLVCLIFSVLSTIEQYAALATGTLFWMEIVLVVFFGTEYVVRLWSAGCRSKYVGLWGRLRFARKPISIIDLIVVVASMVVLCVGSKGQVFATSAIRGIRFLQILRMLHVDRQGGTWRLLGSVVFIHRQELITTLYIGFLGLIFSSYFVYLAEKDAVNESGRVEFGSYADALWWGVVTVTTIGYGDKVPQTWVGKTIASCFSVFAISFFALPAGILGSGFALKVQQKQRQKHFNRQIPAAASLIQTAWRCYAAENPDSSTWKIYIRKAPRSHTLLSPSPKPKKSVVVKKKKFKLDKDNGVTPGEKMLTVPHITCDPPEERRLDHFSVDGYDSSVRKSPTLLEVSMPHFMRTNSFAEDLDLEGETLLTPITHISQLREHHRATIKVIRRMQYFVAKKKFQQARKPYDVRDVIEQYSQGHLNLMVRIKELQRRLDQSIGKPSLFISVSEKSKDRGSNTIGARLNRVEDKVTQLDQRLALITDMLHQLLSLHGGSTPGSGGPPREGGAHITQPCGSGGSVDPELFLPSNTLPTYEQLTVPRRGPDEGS
Beta-2 adrenergic receptor, sequence (P07550 whole entry): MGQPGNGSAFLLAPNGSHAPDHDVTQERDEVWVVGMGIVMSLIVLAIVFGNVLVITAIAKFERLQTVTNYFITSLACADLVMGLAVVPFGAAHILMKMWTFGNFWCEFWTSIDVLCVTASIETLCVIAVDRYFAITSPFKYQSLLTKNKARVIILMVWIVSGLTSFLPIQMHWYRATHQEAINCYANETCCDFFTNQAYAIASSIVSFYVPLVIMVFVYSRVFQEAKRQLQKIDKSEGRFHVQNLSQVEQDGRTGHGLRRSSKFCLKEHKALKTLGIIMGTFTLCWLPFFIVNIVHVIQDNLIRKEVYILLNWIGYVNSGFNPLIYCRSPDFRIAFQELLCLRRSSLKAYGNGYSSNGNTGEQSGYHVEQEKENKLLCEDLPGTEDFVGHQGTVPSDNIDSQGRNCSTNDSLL

By EC50 is commonly meant the concentration needed to bring the measured effect to its halfway point. In general, Papp refers to a coefficient for how fast a substance crosses the barrier. One may read the IC50 as the midpoint of a concentration-inhibition curve. Read a low IC50 as greater potency in that assay. Take `Cc1cc(Nc2nccc(-c3sc(C4CCNCC4)nc3-c3ccc(F)cc3)n2)ccn1`: the EC50 in the data set with Plasmodium falciparum [1] is 160 nM; with Plasmodium falciparum [3], 400 nM; in the data set with Plasmodium falciparum [8] it was 130 nM; in the data set on Plasmodium falciparum [9], 90 nM; in the data set with Plasmodium falciparum [10], 120 nM. Moreover, the apparent permeability (Papp) in data set [2] was 21 ×10⁻⁶ cm/s. Also, the IC50 in [4] was over 100000 nM; in [5], over 100000 nM; in data set [6], over 25000 nM; in data set [7], over 100000 nM. Besides, the Kd in data set [11] was 50 nM; in data set [12], 50 nM; in data set [13], 3900 nM; on Casein kinase I, 150 nM; in [14], 190 nM.
